Measurements reported in ChEMBL document CHEMBL3407377, “Synthesis and pharmacological evaluation of benzannulated derivatives as potent and selective sigma-1 protein ligands” (Eur J Med Chem, 2015).

Columns and labels:
[1] = target: Sigma non-opioid intracellular receptor 1 (Homo sapiens, UniProt Q99720); assay: Displacement of [3H](+)Pentazocine from sigma 1 receptor in human Jurkat cells after 120 mins by liquid scintillation counting analysis; format: cell-based
[2] = Cytotoxicity against human SH-SY5Y cells assessed as cell viability after 72 hrs by MTT assay; format: cell-based
Outline: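 Human neuroblastoma SY5Y cells were exposed to a range of concentrations up to 100 μM. Viability was read by colorimetric MTT assay, and the IC50 was taken from it.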

[3] = Ratio of IC50 for human SY5Y cells to Ki for sigma 1 receptor in human Jurkat cells
Outline: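 Selectivity index was calculated as the SY5Y cytotoxicity IC50 divided by the S1R Ki. The IC50 came from a colorimetric MTT viability assay on human neuroblastoma SY5Y cells dosed up to 100 μM. The Ki came from [3H](+)-pentazocine competition binding on Jurkat cell membranes.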

Jurkat = assay: Selectivity ratio of Ki for sigma2 receptor in human Jurkat cells to Ki for sigma1 receptor human Jurkat cells; format: cell-based
Outline: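 Both affinities came from radioligand competition on Jurkat cell membranes. S1R used [3H](+)-pentazocine. S2R used [3H]-DTG with excess unlabelled (+)-pentazocine. Ki values were derived from IC50s, and the ratio was calculated as Ki(S2R)/Ki(S1R).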

Sequence of Sigma non-opioid intracellular receptor 1 (Q99720 whole entry): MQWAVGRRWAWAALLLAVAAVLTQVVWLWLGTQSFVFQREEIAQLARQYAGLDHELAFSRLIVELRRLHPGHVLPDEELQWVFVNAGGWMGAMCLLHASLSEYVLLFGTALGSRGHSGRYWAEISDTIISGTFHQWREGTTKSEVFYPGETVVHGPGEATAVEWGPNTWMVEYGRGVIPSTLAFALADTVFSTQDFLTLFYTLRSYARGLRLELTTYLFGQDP

Ki [1]	SMILES	IC50 [2]	Ratio [3]	Ratio Ki (Jurkat)
6.4 nM	CN(CCCn1c(=O)oc2ccc(Cl)cc21)Cc1ccccc1	> 100 µM	15500	16
4.7 nM	CN(CCCn1c(=O)sc2ccc(Cl)cc21)Cc1ccccc1	9.9 µM	2124	35
5.7 nM	O=c1sc2cc(Br)ccc2n1CCCN1Cc2ccccc2C1	31.4 µM	5471	
> 100 nM	CN(CCCN1C(=O)COc2ccc(Br)cc21)Cc1ccccc1	13.4 µM		
> 100 nM	CN(CCCn1c(=O)oc2ccccc21)Cc1ccccc1	> 100 µM		
3.1 nM	CN(CCCn1c(=O)sc2ccc(Br)cc21)Cc1ccccc1	26.5 µM	8417	35
> 100 nM	O=C1COc2ccc(Br)cc2N1CCCN1Cc2ccccc2C1	> 100 µM		
30.3 nM	O=c1sc2ccccc2n1CCCN1Cc2ccccc2C1	> 100 µM	>3000	
10.3 nM	CN(CCCn1c(=O)sc2ccccc21)Cc1ccccc1	10 µM	973	
> 100 nM	Cc1nc2ccccc2n1CCCN(C)Cc1ccccc1	50.2 µM		
	CN(CCCN1C(=O)[C@@H]2Cc3ccccc3CN2C1=O)Cc1ccccc1	> 100 µM		
> 100 nM	Cn1c(=O)n(CCCN2Cc3ccccc3C2)c2ccccc21	> 100 µM		
> 100 nM	CN(CCCn1c(=O)n(C)c2ccccc21)Cc1ccccc1	73.8 µM		
0.6 nM	CN(CCCn1c(=O)sc2cc(Br)ccc21)Cc1ccccc1	13.2 µM	23250	48
1.2 nM	CN(CCCn1c(=O)oc2ccc(Br)cc21)Cc1ccccc1	14.2 µM	11463	13
> 100 nM	O=c1oc2ccccc2n1CCCN1Cc2ccccc2C1	> 100 µM		
0.9 nM	CN(CCCn1c(=O)oc2cc(Br)ccc21)Cc1ccccc1	58.8 µM	63291	37
> 100 nM	O=c1oc2cc(Br)ccc2n1CCCN1Cc2ccccc2C1	> 100 µM		
5.3 nM	O=C1[C@@H]2Cc3ccccc3CN2C(=O)N1CCCN1Cc2ccccc2C1			78
2.2 nM	CN(CCCN1C(=O)CSc2ccc(Br)cc21)Cc1ccccc1	18.7 µM	8631	22
